The values below come from ChEMBL document CHEMBL3271986, “Studies on vitamin D (calciferol) and its analogues. 10. Side-chain analogues of 25-hydroxyvitamin D3” (J Med Chem, 1977).

Activity calls are given as the source filed them. The calls are words filed in the database; no cut-off is given here.

Holding throughout (type): functional, organism-based
Experiment [1] concerns Gallus gallus. The experiment is described as follows: Induction of intestinal [45Ca2+] absorption in rachitic white leghorn cockerel assessed as radioactivity in serum at 32.5 nmol, ip measured up to 96 hrs relative to control. In short, it runs like this: (§1)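 Rachitic chicks (3 weeks on low-calcium diet lacking vitamin D, then zero-calcium diet for 3 days) were dosed ip in 0.2 ml propanediol-ethanol (3/1); solvent-only -D controls. At assay, 5 µCi 45Ca2+ plus 4 mg 40Ca2+ carrier was placed into the surgically exposed duodenum under light ether anesthesia. Serum radioactivity (0.2 ml) read 30 min later. Mean ± SEM, 8-10 birds.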

Experiment [2] concerns Gallus gallus. Kind of experiment: Induction of intestinal [45Ca2+] absorption in rachitic white leghorn cockerel assessed as radioactivity in serum up to 97.5 nmol, ip measured at 24 hrs relative to control. In short, it runs like this: as §1
Experiment [3] relates to Gallus gallus. Kind of experiment: Induction of bone calcium mobilization in rachitic white leghorn cockerel assessed as Ca2+ level in serum at 32.5 nmol, ip measured up to 96 hrs by atomic absorption spectrometric analysis relative to control. The essentials: (§2)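 Cockerels raised 3 weeks on rachitogenic low-calcium diet without vitamin D, then zero-calcium diet for 3 days before assay. Compound given ip in 0.2 ml 1,2-propanediol-ethanol (3/1); -D controls received solvent only, +D controls 6.5 nmol vitamin D3 24 h before assay. Serum Ca2+ measured by atomic absorption spectrometry on diluted serum. Mean ± SEM, 8-10 birds.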

For experiment [4], the system named is Gallus gallus. Kind of experiment: Induction of bone calcium mobilization in rachitic white leghorn cockerel assessed as Ca2+ level in serum up to 97.5 nmol, ip measured at 24 hrs by atomic absorption spectrometric analysis relative to control. In short, it runs like this:
as §2

Experiment [5] deals with Gallus gallus. The experiment is described as follows: Induction of intestinal [45Ca2+] absorption in rachitic white leghorn cockerel assessed as radioactivity in serum at 130 nmol, ip measured at 24 hrs. The essentials: as §1
For experiment [6], the system named is Gallus gallus. Kind of experiment: Induction of bone calcium mobilization in rachitic white leghorn cockerel assessed as Ca2+ level in serum up to 78 nmol, ip treated 24 hrs prior to testing measured at 24 hrs post treatment by atomic absorption spectrometric analysis. The essentials: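 White Leghorn cockerels reared 3 weeks on a rachitogenic low-calcium diet without vitamin D, then zero-calcium diet for 3 days before assay. Single intraperitoneal dose in 0.2 ml 1,2-propanediol-ethanol (3/1) 24 h before assay; vehicle-only rachitic and vitamin D3 controls. Blood taken after decapitation and allowed to clot. Serum calcium measured by atomic absorption spectrometry on diluted samples. Mean ± SEM, 8-10 birds.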

Experiment [7] deals with Gallus gallus. Kind of experiment: Induction of intestinal [45Ca2+] absorption in rachitic white leghorn cockerel assessed as radioactivity in serum up to 78 nmol, ip treated 24 hrs prior to testing measured at 24 hrs post treatment. The essentials:
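Rachitic White Leghorn cockerels (3 weeks rachitogenic low-calcium diet without vitamin D, zero-calcium diet for the last 3 days). Dosed intraperitoneally in 0.2 ml propanediol-ethanol (3/1) 24 h before assay. Under light ether anaesthesia the duodenum was exposed and given 5 μCi 45Ca2+ plus 4 mg carrier 40Ca2+. After 30 min, decapitation; radioactivity counted in 0.2 ml serum. Mean ± SEM, 8-10 birds.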

In experiment [8] the test system is Gallus gallus. Kind of experiment: Induction of bone calcium mobilization in rachitic white leghorn cockerel assessed as Ca2+ level in serum at 130 nmol, ip measured at 24 hrs by atomic absorption spectrometric analysis. In short, it runs like this: as §2

As for `C=C1CC[C@H](O)C/C1=C/C=C1\CCC[C@]2(C)[C@@H]([C@H](C)C(C)(C)O)CC[C@@H]12`, the result in the experiment on Gallus gallus [1], in the experiment on Gallus gallus [2], in the experiment with Gallus gallus [3] and in the experiment with Gallus gallus [4] was inactive.
With `C=C1CC[C@H](O)C/C1=C/C=C1\CCC[C@]2(C)[C@@H]([C@H](C)CCCCC(C)(C)O)CC[C@@H]12`, the outcome with Gallus gallus [5], in the experiment on Gallus gallus [6], in the experiment on Gallus gallus [7] and with Gallus gallus [8] was Active.
Regarding `C=C1CC[C@H](O)C/C1=C/C=C1\CCC[C@]2(C)[C@@H]([C@H](C)CCC(C)(C)O)CC[C@@H]12`, the outcome in the experiment on Gallus gallus [1], with Gallus gallus [2], with Gallus gallus [3] and in the experiment on Gallus gallus [4] was inactive.
On to `C=C1CC[C@H](O)C/C1=C/C=C1\CCC[C@]2(C)[C@@H]([C@H](C)CCCC(C)C)CC[C@@H]12`, for which the result with Gallus gallus [6] and in the experiment on Gallus gallus [7] was Active.
As to `C=C1CC[C@H](O)C/C1=C/C=C1\CCC[C@]2(C)[C@@H]([C@H](C)CC(C)(C)O)CC[C@@H]12`, the outcome in the experiment with Gallus gallus [1], in the experiment with Gallus gallus [2], in the experiment with Gallus gallus [3] and in the experiment with Gallus gallus [4] was inactive.
Regarding `C=C1CC[C@H](O)C/C1=C/C=C1\CCC[C@]2(C)[C@@H](C(C)(C)O)CC[C@@H]12`, the outcome with Gallus gallus [1], in the experiment with Gallus gallus [2], in the experiment with Gallus gallus [3] and with Gallus gallus [4] was inactive.
